Bioassay records deposited in PubChem by several laboratories.
HKDC1 inhibitor: inhibitors of human hexokinase HKDC1; 0.16% of 340,000 active; AID 493160; recombinant HKDC1, G6PDH/diaphorase resazurin coupled fluorescence; inhibition, % at 20 µM; Q2TB90;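 active = inhibition above about 35% when tested at 20 µM, limit read from the data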;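 also: plate controls were DMSO wells with enzyme for no effect and DMSO wells lacking enzyme for full effect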
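Test system: Recombinant HKDC1 (HK5) hexokinase enzyme, produced in-house | Input: HKDC1 at 5 µg/mL | Buffer or medium: Tris pH 8.0 buffer with MgCl2, Tween-20, BSA, BME | Schedule: 90 min reaction incubation at room temperature, dark | Technique: Resazurin-to-resorufin fluorescence via G6PDH and diaphorase coupling, 525/613 nm | Controls: DMSO wells with and without enzyme mix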
p97 inhibitor: blocks human p97 ATPase activity. 0.42% of 220,000 active. inhibition, % at 8 µM. recombinant p97 ATPase, Kinase-Glo ATP luminescence, 3 h. P55072; in the data active = inhibition above about 15%;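 also: 0% = DMSO vehicle and 100% = wells lacking enzyme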
Target sequence (P55072 whole entry, looked up): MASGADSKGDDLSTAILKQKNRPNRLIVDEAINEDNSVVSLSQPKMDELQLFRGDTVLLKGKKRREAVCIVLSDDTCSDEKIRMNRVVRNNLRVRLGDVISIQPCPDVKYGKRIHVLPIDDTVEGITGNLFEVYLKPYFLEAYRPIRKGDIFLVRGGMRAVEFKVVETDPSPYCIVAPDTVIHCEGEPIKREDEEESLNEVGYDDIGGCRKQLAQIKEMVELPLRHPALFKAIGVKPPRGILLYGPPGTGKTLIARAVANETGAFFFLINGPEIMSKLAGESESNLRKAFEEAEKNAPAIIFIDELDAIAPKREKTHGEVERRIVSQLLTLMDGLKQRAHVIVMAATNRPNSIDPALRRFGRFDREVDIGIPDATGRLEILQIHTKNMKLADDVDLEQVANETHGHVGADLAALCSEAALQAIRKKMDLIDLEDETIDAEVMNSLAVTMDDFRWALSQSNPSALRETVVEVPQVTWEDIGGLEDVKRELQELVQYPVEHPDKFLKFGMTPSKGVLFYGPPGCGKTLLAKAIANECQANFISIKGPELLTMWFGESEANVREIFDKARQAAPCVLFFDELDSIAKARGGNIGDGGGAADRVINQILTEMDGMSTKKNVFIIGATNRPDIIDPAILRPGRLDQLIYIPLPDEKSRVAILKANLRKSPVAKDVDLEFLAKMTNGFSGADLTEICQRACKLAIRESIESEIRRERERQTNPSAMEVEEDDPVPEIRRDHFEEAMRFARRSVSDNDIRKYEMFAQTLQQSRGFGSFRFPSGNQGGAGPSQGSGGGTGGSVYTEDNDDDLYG
Diaphorase inh: diaphorase inhibition or chemical oxidation counter-screen; diaphorase resazurin-to-resorufin fluorescence, NADH, 16 min; bacterial (C. kluyveri) enzyme, not human; inhibition, % at 20 µM; 0.69% of 190,000 active;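 active = primary screen inhibition at 20 µM above a set limit, cut at about 50% in these data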;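 also: plate controls were DMSO with full reaction for no effect and wells lacking NADH for full effect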
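Test system: Clostridium kluyveri diaphorase enzyme / Quantity: diaphorase at 0.14 U/mL in enzyme working solution / Incubation: 16-min room-temperature incubation before reading / Benchmarks: NADH-free wells as positive control, DMSO-only neutral wells / Signal: resorufin fluorescence 544/590 nm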
G6PDH counter: inhibits Leuconostoc G6PDH, flagging false hits in G6PDH-based assays; Purified L. mesenteroides G6PDH, diaphorase/resazurin coupled fluorescence, 45 min; inhibition, % at 5 µM; 0.12% of 200,000 active; AID 1020; in the data active = inhibition above about 50%
SUMO HTRF inh: SUMOylation inhibition; HTRF SUMOylation assay, SAE1/SAE2 + UBC9, in vitro; inhibition, % at 35 µM; 0.36% of 290,000 active; AID 2006; in the data active = inhibition above about 50%, passing the limit was not always enough
* = called active by the depositor; ? = inconclusive; nt = not tested or not shown. Hits are enriched below; roughly 0.95% of the tested compounds scored in any of these assays.

SMILES	HKDC1 inhibitor	p97 inhibitor	Diaphorase inh	G6PDH counter	SUMO HTRF inh
CC(=O)Nc1ccc(NC(=O)CC2Nc3cccc4cccc(c34)NC2=O)cc1 (centres undefined)	7	11	77*	26	?
Cc1cc2nc3c(=O)n(CCc4ccccc4)c(=O)[nH]c3nc2cc1N	27	-4	nt	nt	46
O=C1/C(=C\c2cc(Br)cc(Br)c2O)SC(=S)N1Cc1ccccc1	15	nt	nt	nt	59*
Cc1ccc(S(=O)(=O)NCC(=O)N(c2ccccc2)C(C(=O)NCc2ccccc2)c2ccco2)cc1 (centres undefined)	-1	4	51*	6	-15
COc1cc(/C=N\NC(=O)C(C)(C)O)ccc1OC/C=C/c1ccccc1	-4	nt	nt	nt	0
O=C(O)CCc1nn2cc(-c3ccccc3)nc2[nH]c1=O	-5	5	3	-3	36
O=C(CC1NC(=O)NC1=O)Nc1ccccc1 (centres undefined)	-3	5	11	2	5
Cc1[nH]n(-c2ccccc2)c(=O)c1-c1ccc(Cl)cc1	0	3	-1	0	-13
COc1ccccc1NC(=S)Nc1cccc2cnccc12	2	-2	65*	-6	51*
CCCCOc1ccc2c(c1)/C(=C(\C(Cl)=C(Cl)Cl)[N+](=O)[O-])N2	-9	8	50*	0	15
O=C(NCc1ccccc1)c1sc(=S)n2c1[nH]c(=O)c1ccccc12	13	9	73*	8	4
Cc1ccc(CN(Cc2cc3cc4c(cc3[nH]c2=O)OCCO4)Cc2nnnn2Cc2ccco2)cc1	22	3	58*	19	32
S=C(Nc1ccc2cn[nH]c2c1)Nc1ccccc1Cl	-3	7	2	-4	88*
Cc1nn2cc(-c3ccccc3)nc2[nH]c1=O	-7	2	13	1	68*
COc1ccccc1C1Nc2cccc3cccc(c23)N1	12	0	57*	14	52
COc1ccc(-c2ccc(-c3cc(=O)oc4c(C(C)C)ccc(C)c34)cc2)cc1	-2	nt	nt	nt	nt
CCCNC(=O)C(Cc1ccccc1)NC(=O)Cc1ccccc1 (centres undefined)	-2	nt	nt	nt	nt
Cc1cc(C2=NNC(=NC3CC3)SC2)c(C)n1-c1ccccc1	-28	2	14	-4	-10
c1csc(C2Nc3cccc4cccc(c34)N2)c1	13	4	62*	17	31
Cc1cc(=O)n2cccc(O)c2n1	-3	0	63*	56*	-35
Cn1c(=O)c(C(=S)NC(=O)C2CC2)c(N)n(Cc2ccccc2)c1=O	nt	2	66*	-35	4
COc1ccc(N=C2NC(=O)/C(=C\C=C\c3ccco3)S2)cc1	0	6	29	7	85*
O=C(CSc1ccccc1)N1CCN(c2ccccn2)CC1	-8	1	12	2	3
COC(=O)C1SCC2C(=O)N(Cc3ccccc3)CC(=O)N21 (centres undefined)	-3	-2	-5	4	0
O=c1nc(-c2ccccc2)c2cc(Br)ccc2[nH]1	-1	nt	nt	nt	12
SMILES	HKDC1 inhibitor	p97 inhibitor	Diaphorase inh	G6PDH counter	SUMO HTRF inh
Cc1ccc(C2CC(=O)N3CN(c4ccc(Br)cc4)CSC3=C2C#N)o1 (centres undefined)	0	2	58*	16	13
CS(=O)(=O)N1CCN(c2ccc([N+](=O)[O-])c(SCc3ccco3)c2)CC1	0	3	57*	13	25
CCOc1ccc(NC(=S)Nc2cccc3cnccc23)cc1	3	0	55*	-2	89*
CC(C)C(=O)NC(c1ccc(Cl)cc1Cl)c1ccc2cccnc2c1O (centres undefined)	-13	nt	nt	nt	77*
Cc1ccc(C(=O)N[C@H](C(=O)N2CCN(c3ccccc3F)CC2)C(C)C)cc1	4	nt	nt	nt	3
O=C(Nc1ccc2oc(-c3ccc4ccccc4c3)nc2c1)c1ccc2c(c1)OCCO2	-5	-1	-9	2	55*
COc1ccc2nc(C)cc(SCC(=O)N/N=C/c3ccc(O)cc3O)c2c1	-32	2	-2	-20	8
COc1ccc(CN(C)CC(=O)N(C)CC(=O)Nc2ccccc2Br)cc1F	-4	nt	nt	nt	nt
Cn1cccc1/C=N/n1c(-c2ccc(Cl)cc2Cl)n[nH]c1=S	-3	3	72*	-12	16
O=C(CCl)Nc1cccc(S(=O)(=O)NC2=NCCC2)c1	1	-3	nt	nt	28
C=CCn1c(C)c(C(C)=O)c(N2CCCC2)nc1=S	3	-7	56*	4	28
CCOC(=O)Cn1c2ccccc2c2nc3ccccc3nc21	2	1	1	4	94*
CC/C(=C\c1ccc(N(C)C)cc1)c1ccncc1	-3	nt	nt	nt	nt
CC(=O)N(/N=C1\Sc2ccccc2C1=O)c1ccc(C)cc1C	-1	2	22	1	22
O=C(O)c1cccc(C(=O)O)n1	nt	1	71*	29	-15
Cc1nc2ccc(-c3nc4cc(N)ccc4o3)cc2[nH]1	13	-2	7	-74	53*
CCOc1ccc(C=Nc2cccc3ncccc23)cc1	12	0	51*	12	99
CSc1nc(Cl)c(Br)c(Nc2c[nH]c(=O)[nH]c2=O)n1	4	nt	nt	nt	nt
Cc1cccc(C)c1NC(=O)CSc1nnc(-c2ccco2)c(-c2ccco2)n1	22	0	48	24	44
O=C1c2ccccc2NC(c2ccc(-c3ccccc3F)o2)N1O (centres undefined)	-9	nt	nt	nt	nt
O=C(NCc1ccc2c(c1)OCO2)C(=O)NCC1OCCCN1S(=O)(=O)c1cc(F)ccc1F (centres undefined)	-5	nt	nt	nt	-10
Cc1ccc2ccc(C(Nc3ccccn3)c3ccccc3)c(O)c2n1 (centres undefined)	-22	-4	32	7	-42
CCOc1ccc(OCC)c(NC(=O)CCNS(=O)(=O)c2cc(Br)cnc2N)c1	-3	nt	nt	nt	12
CCc1ccccc1N1CSC2=C(C#N)C(c3cc(OC)c(OC)cc3OC)CC(=O)N2C1 (centres undefined)	10	6	50*	43	35
CCN(C(=O)CSc1nnc(-c2ccc(F)cc2)n1C)C1CCS(=O)(=O)C1 (centres undefined)	-10	nt	nt	nt	nt
SMILES	HKDC1 inhibitor	p97 inhibitor	Diaphorase inh	G6PDH counter	SUMO HTRF inh
S=C(Nc1ccc(Cl)c(Cl)c1)NC1CCCCC1	5	2	4	-9	-7
CCC(C)[C@H](NC(=O)N1CCn2c1nc1ccccc12)C(=O)NCCc1ccc(OC)c(OC)c1 (some centres undefined)	-5	nt	nt	nt	20
NC(CO)C(=O)NNCc1ccc(O)c(O)c1O (centres undefined)	15	7	74*	31	nt
O=C(Cc1cc(=O)oc2cc(O)ccc12)NCC1CCC(C(=O)O)CC1 (centres undefined)	-1	1	13	-4	55*
CCn1c(C)nc2cc(C(=O)NNC(=S)NC(=O)c3ccccc3)ccc21	-1	3	55*	-4	-1
Cc1cc(/C=C2\C(=O)NN(c3ccccc3)C2=O)c(C)n1-c1ccccc1O	0	2	nt	nt	60*
CC(NC(=O)OC(C)(C)C)C(=O)Oc1ccc2ccc(=O)oc2c1 (centres undefined)	-2	0	18	2	52*
S=C(NCc1ccc2c(c1)OCO2)Nc1ccc2nsnc2c1	5	7	28	25	87
